Hits are enriched below; roughly 2.3% of the tested compounds scored in any of these assays.
SKN-1 block = inhibitors of C. elegans SKN-1; AID 624304; inhibition, % at 21.8 µM; actives 0.49% (n = 360,000); C. elegans VP596 Pgst-4::GFP/RFP ratio, acrylamide-induced, 24 h;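 active means interference check ratio from 0.5 to 1.5 plus GFP to RFP signal ratio inhibition reaching or exceeding a fixed threshold, cut at about 30% in these data, passing the limit was not always enough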
ATG4B inh = ATG4B (human) cysteine protease inhibition | Q9Y4P1 | ATG4B cleavage of LC3-PLA2, NBD-HPC fluorescence, 1 h | inhibition, % at 8.33 µM | actives 0.51% (n = 340,000); in the data active means inhibition above about 40%
Target sequence (Q9Y4P1 whole entry, looked up): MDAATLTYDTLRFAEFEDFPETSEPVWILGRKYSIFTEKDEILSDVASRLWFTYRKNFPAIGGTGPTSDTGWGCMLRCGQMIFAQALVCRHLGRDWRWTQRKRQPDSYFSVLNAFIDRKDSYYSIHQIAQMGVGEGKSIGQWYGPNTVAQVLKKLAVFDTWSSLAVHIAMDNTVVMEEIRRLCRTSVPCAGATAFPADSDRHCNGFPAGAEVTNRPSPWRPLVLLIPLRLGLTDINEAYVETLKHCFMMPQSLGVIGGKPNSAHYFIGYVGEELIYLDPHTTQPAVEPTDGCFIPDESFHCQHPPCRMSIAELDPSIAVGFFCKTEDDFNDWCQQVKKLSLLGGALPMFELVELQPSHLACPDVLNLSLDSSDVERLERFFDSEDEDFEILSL
MT1-MMP act inh = MT1-MMP (human) activation inhibition | P50281 | HT1080 RFP-PRO-GFP cells, GFP/RFP ratio fluorescence, overnight; percent of plate control window, DMSO zero | GFP/RFP ratio change, % at 20 µM | actives 0.061% (n = 360,000) | AID 651647;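 active means GFP/RFP ratio change of at least 30% with cell ATP level not reduced by more than half and red fluorescence within 50% of control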
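Test system: HT1080 cells expressing an RFP-PRO-GFP fluorescent reporter construct / Compound dosing: single-point 20 µM compound, 1% DMSO / Schedule: cells overnight before dosing, compound overnight, 37 °C, 5% CO2 / Evaluation: GFP/RFP fluorescence ratio / Control set: DMSO and RFP-L50D-GFP cell wells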
MPTP inh = permeability transition pore inhibition | isolated mouse mitochondria, Ca2+ swelling absorbance, 30 min | inhibition, % at 10 µM | actives 1.4% (n = 360,000);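 active means inhibition of 50% or more, scaled per plate between neutral and stimulator controls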;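 further: 0% = DMSO wells given calcium and 100% = 1 mM EGTA wells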
Rh123 counter = mitochondrial membrane potential, counter-screen. shares compounds with MPTP inh. isolated mitochondria, Rhodamine 123 fluorescence. inhibition, % at 10 µM. actives 78% (n = 5,000). AID 624504; in the data active means inhibition above about 22%;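 further: 0% = DMSO vehicle and 100% = positive control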
MPTP abs DR = MPTP inhibition, dose response swelling confirmation; shares compounds with MPTP inh; AID 651561; IC50, µM; actives 58% (n = 780); isolated mitochondria swelling, absorbance; in the data active means IC50 below about 20 µM
MPTP counter DR = MPTP inhibitor counter-screen activity, dose response. shares compounds with MPTP inh. isolated mitochondria counterscreen, fluorescence read-out. IC50, µM. actives 49% (n = 780). AID 651564; in the data active means IC50 below about 80 µM
Starred values were filed as active, the others as inactive; i = inactive; · = not tested or not shown; + = active, no number.

SMILES	SKN-1 block	ATG4B inh	MT1-MMP act inh	MPTP inh	Rh123 counter	others
S=C(Nc1ccc(Cl)cc1)NC1CCCCC1	-1	5	6	82*	93*
Cc1cc(C(=O)CSc2nnc(-c3ccc4c(c3)OCO4)o2)c(C)n1-c1ccc(F)cc1	-2	-7	-1	94*	42*
CCC1CC(=O)CCN1S(=O)(=O)c1ccc(C)cc1 (stereo unspecified)	-17	-4	0	0	·
Cc1ccc(S(=O)(=O)N2CCCN(C(=O)c3ccc(-n4nccc4C)cc3)CC2)cc1	-1	-13	6	2	·
CCc1ccc(OCC(=O)NC(NC(=S)Nc2ccc(C)cc2C)C(Cl)(Cl)Cl)cc1 (stereo unspecified)	-7	13	2	0	·
COC(=O)C(Cc1ccccc1)NC(=O)c1cccc(S(=O)(=O)N(C)C)c1 (stereo unspecified)	9	-7	0	-1	·
COc1ccc(-c2nc(CSCC(=O)NCCCN3CCCC3=O)c(C)o2)cc1OC	4	-5	2	-2	·
Clc1cccc(Nc2ncnc3ccc(Br)cc23)c1	17	-14	-29	91*	74*
CN(C)CCCNc1ncnc2scc(-c3ccccc3)c12	6	-11	-14	10	·
O=C(c1ccco1)N1CCCC(c2nc3c(nnn3Cc3cccc(Cl)c3)c(=O)[nH]2)C1 (stereo unspecified)	5	13	-1	0	·
O=C(Nc1ccc(F)cc1)Nc1ccc(N2CCCC2)c(S(=O)(=O)Nc2ccccc2Cl)c1	7	35	-28	100*	61*
CCN(CC)c1ccc(C2Nc3cccc4cccc(c34)N2)cc1	-5	1	0	27	·
COCCNc1nc(NCc2ccc(C(C)C)cc2)c2sccc2n1	3	·	0	38	·
CCOc1cc(CNCCO)cc(Br)c1OCc1cccs1	0	4	-3	93*	9	MPTP abs DR=4.1*;MPTP counter DR=23*
CNC(=S)N1C2CCC1CC(NC(=O)NC13CC4CC(CC(C4)C1)C3)C2 (stereo unspecified)	1	-4	3	-1	·
NC(=O)NOCc1ccc(Cl)cc1Cl	-11	-3	1	-1	·
O=C(Nc1ccc(Cl)c(Cl)c1)Nc1ccc(N2CCCC2)c(S(=O)(=O)Nc2ccccc2Cl)c1	10	-2	-32	100*	49*
CC(C)c1ccccc1NCC(=O)N1CCN(Cc2ccccc2)CC1	1	-10	1	-1	·
Fc1cc(F)cc(NC(=S)Nc2ccccc2N2CCOCC2)c1	-1	3	1	94*	102*
CC(=O)c1c(C)[nH]c(C(=O)OCc2c(F)cccc2Cl)c1C	16	5	-20	0	·
Cc1nc(CN(C)C(=O)c2cc(COc3ccc4ncccc4c3)on2)cs1	5	4	-9	99*	69*
CN(C)CCCNCC(=O)c1c(-c2ccccc2)n(C)c2ccccc12	2	-1	-4	-1	·
C=CCNCCOCCOc1ccc(Cl)cc1C(C)(C)C	4	8	-7	92*	-9	MPTP abs DR=11*;MPTP counter DR=>80
COc1cc(C)cc(OC)c1OCC(=O)Nc1cc(C)on1	5	-10	-1	-1	·
CCOc1ccc(-c2cnc(NCc3cccc4ccccc34)n2CCOC)cc1	-2	17	2	89*	97*
SMILES	SKN-1 block	ATG4B inh	MT1-MMP act inh	MPTP inh	Rh123 counter	others
CC(C)(C)c1ccc(OCCCC(=O)NNC(=O)c2ccccc2O)cc1	-9	-1	2	69*	82*
CCOc1ccc2nc(NC3=NC(c4ccc(OC)cc4)CC(=O)N3)nc(C)c2c1 (stereo unspecified)	17	-49	-17	2	·
C=CCC1(CC=C)CCCN1C(=O)c1cc(COc2cncc(Cl)c2)on1	12	·	-15	77*	96*
O=C(N/N=C/c1cccnc1)c1cccc(Cl)c1	17	1	-4	4	·
O=C(NCCN1CCOCC1)C1(C(F)(F)F)C/C(=C\Cc2ccccc2)CCCO1 (stereo unspecified)	-4	7	-2	0	·
Cc1nc2sccn2c1-c1csc(NCc2ccccc2)n1	8	-1	12	58*	67*
O=C(Nc1ccc(OC(F)F)c(Cl)c1)c1cccc(OC(F)F)c1	44*	-9	8	97*	95*
c1coc(Cn2c(-c3ccco3)nc3ccccc32)c1	-13	2	-4	51*	-7
Cc1cc(=O)[nH]c(SCC(=O)Nc2ccc(Br)cc2)c1C#N	-13	5	3	96*	90*
CCC/C(C)=N/NC(=O)c1ccccc1O	-1	3	3	0	·
CN(C)CCC(=O)N1c2ccccc2Sc2ccc(C(F)(F)F)cc21	2	0	3	0	·
O=C(/C(C=Nc1cccc(C(F)(F)F)c1)=C(/O)c1ccco1)C(F)(F)F	8	-10	-8	0	·
Cn1cc(Br)c(C(=O)Nc2sc3c(c2C#N)CCC3)n1	-10	-5	-3	6	·
COc1ccccc1C1CCN(C(=O)c2ccccc2)CC1	9	1	3	0	·
CCOc1cc(/C=C(/C#N)c2nc3ccccc3[nH]2)ccc1Oc1ccc([N+](=O)[O-])cn1	8	7	-7	83*	45*
CC(C)n1c(=O)c2ccccc2n1CC(=O)N1CCOCC1	-1	·	4	0	·
COc1cc(C)ccc1OCCCCOc1ccccc1C(C)=O	7	-9	-1	95*	85*
O=C(Nc1ccc(OC(F)F)c(Cl)c1)Nc1ccc2c(c1)OCO2	-25	5	3	92*	88*
Cc1ccc(S(=O)(=O)N(C)C)cc1NC(=O)C(C)OC(=O)c1cc[n+]([O-])cc1 (stereo unspecified)	-10	2	-5	1	·
CC(NCCC(c1ccccc1)c1ccccc1)c1ccccc1 (stereo unspecified)	9	5	0	94*	-2
CN(C)CCCN1c2ccccc2Sc2ccc(C(F)(F)F)cc21	14	3	-8	102*	-21
Cc1ccc(Oc2ccc(NC(=O)Cn3ccsc3=N)cc2)cc1	-13	0	0	89*	-25	MPTP abs DR=6.3*;MPTP counter DR=>80
O=C(Nc1cccc(S(=O)(=O)Nc2ccc(Cl)cc2)c1)c1cc2c(s1)CCCC2	0	8	-11	97*	83*
O=C(CC1CCCC1)NNC(=O)c1ccc(Br)cc1	-4	2	-4	0	·

Screening results (PubChem BioAssay)
